From ChEMBL document CHEMBL3734738, “A structure-activity relationship of non-peptide macrocyclic histone deacetylase inhibitors and their anti-proliferative and anti-inflammatory activities” (Bioorg Med Chem, 2015)
One block for each compound: values may come before it. The source made the active and inactive calls. The rule behind the calls is not given here.

Key:
[1] = molecular target: T1, Histone deacetylase 1 (Homo sapiens, UniProt Q13547); assay: Inhibition of recombinant HDAC1 (unknown origin) expressed in Escherichia coli BL21(DE3) after 60 mins using trichostatin A by label-free mass spectrometry-based SAMDI assay
[2] = molecular target: T2, Protein deacetylase HDAC6 (Homo sapiens, UniProt Q9UBN7); assay: Inhibition of recombinant HDAC6 (unknown origin) expressed in Escherichia coli BL21(DE3) after 60 mins using trichostatin A by label-free mass spectrometry-based SAMDI assay
T2 sequence (Q9UBN7 whole entry): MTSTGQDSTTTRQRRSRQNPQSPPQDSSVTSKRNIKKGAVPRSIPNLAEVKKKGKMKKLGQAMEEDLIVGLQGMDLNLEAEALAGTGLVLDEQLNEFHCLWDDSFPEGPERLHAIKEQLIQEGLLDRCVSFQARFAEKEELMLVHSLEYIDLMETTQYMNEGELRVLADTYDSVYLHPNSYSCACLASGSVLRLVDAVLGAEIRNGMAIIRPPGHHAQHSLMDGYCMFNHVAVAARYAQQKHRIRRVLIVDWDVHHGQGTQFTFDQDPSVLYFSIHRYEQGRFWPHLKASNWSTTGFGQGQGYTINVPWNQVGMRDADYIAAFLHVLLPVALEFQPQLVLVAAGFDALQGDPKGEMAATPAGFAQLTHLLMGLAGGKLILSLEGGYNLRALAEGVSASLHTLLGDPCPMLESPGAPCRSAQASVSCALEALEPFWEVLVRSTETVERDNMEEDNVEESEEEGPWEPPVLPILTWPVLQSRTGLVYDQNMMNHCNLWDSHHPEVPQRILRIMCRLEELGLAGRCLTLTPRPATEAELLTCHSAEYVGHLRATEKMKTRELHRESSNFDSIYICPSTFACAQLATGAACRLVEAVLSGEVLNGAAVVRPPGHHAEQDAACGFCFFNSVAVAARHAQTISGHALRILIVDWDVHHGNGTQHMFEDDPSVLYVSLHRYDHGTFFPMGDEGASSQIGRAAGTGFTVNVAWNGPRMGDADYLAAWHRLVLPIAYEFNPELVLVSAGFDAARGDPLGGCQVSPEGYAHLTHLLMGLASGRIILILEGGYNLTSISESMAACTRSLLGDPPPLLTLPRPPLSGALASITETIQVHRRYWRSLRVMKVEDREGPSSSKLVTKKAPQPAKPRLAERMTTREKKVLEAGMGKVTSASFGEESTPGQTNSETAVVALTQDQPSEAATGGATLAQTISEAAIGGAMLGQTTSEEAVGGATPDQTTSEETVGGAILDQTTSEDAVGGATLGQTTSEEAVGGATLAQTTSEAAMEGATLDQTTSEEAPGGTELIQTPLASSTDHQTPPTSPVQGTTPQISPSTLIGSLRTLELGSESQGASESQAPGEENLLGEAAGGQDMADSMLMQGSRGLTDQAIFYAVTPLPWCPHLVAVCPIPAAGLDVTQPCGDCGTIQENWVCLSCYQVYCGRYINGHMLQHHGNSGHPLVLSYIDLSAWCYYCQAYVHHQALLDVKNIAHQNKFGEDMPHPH

[3] = molecular target: T3, Histone deacetylase 8 (Homo sapiens, UniProt Q9BY41); assay: Inhibition of recombinant HDAC8 (unknown origin) expressed in Escherichia coli BL21(DE3) after 60 mins using trichostatin A by label-free mass spectrometry-based SAMDI assay
T3 sequence (Q9BY41 whole entry): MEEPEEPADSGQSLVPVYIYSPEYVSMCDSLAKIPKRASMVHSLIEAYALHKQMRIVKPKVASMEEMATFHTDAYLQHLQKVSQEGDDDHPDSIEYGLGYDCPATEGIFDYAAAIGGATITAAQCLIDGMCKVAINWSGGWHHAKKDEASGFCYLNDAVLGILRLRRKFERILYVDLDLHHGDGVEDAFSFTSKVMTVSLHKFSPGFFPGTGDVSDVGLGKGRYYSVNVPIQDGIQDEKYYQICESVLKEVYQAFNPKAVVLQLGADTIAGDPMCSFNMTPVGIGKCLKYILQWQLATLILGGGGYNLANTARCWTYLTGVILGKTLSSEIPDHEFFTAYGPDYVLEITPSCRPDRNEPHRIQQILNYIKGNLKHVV

[4] = tested on: A549; assay: Cytotoxicity against human A549 cells after 72 hrs by MTS assay; assay type: functional, cell-based
In short: (§1)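 Cells kept in DMEM with 10% FBS and 1% penicillin-streptomycin, seeded in 96-well plates for 24 h, then exposed to a range of drug concentrations for 72 h at 0.1% DMSO; viability read by MTS assay per manufacturer's protocol.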

[5] = tested on: MCF7; assay: Cytotoxicity against human MCF7 cells after 72 hrs by MTS assay; assay type: functional, cell-based; in short: as §1
[6] = tested on: Vero; assay: Cytotoxicity against African green monkey Vero cells after 72 hrs by MTS assay; assay type: cell-based; details: Chlorocebus sabaeus; in short: as §1
[7] = Inhibition of NTHi-induced NF-kappaB activation in human BEAS-2B cells treated 1 hr before NTHi stimulation measured after 5 hrs by luciferase assay; assay type: cell-based
[8] = tested on: BEAS-2B; assay: Antiinflammatory activity in human BEAS2B cells assessed as inhibition of NTHi-induced TNFalpha mRNA expression at 1 uM treated 2 hrs before NTHi stimulation measured after 1.5 hrs by Q-PCR analysis; assay type: functional, cell-based
In short: (§2)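 BEAS-2B cells pretreated 2 h with inhibitor at 1 μM, then stimulated 1.5 h with NTHi; PBS-treated cells as unstimulated control. Total RNA isolated with TRIzol, reverse transcribed, and TNF-α, IL-1α, IL-1β mRNA quantified by SYBR Green real-time PCR with 500 nM primers, reactions in triplicate; mean of n=3, representative of three independent experiments.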

[9] = tested on: BEAS-2B; assay: Antiinflammatory activity in human BEAS2B cells assessed as inhibition of NTHi-induced IL-1alpha mRNA expression at 1 uM treated 2 hrs before NTHi stimulation measured after 1.5 hrs by Q-PCR analysis; assay type: functional, cell-based; in short: as §2
[10] = tested on: BEAS-2B; assay: Antiinflammatory activity in human BEAS2B cells assessed as inhibition of NTHi-induced IL-1beta mRNA expression at 1 uM treated 2 hrs before NTHi stimulation measured after 1.5 hrs by Q-PCR analysis; assay type: functional, cell-based; in short: as §2
[11] = species on record: Homo sapiens; details: at 1 µM
[12] = molecular target: T1, Histone deacetylase 1; assay: Inhibition of recombinant HDAC1 (unknown origin) expressed in Escherichia coli BL21(DE3) at 10 uM after 60 mins using trichostatin A by label-free mass spectrometry-based SAMDI assay
[13] = Homo sapiens, A549, 72 h, read-out: IC50
[14] = Homo sapiens, MCF7, 72 h, read-out: IC50
[15] = Homo sapiens, BEAS-2B, read-out: IC50

T1 sequence (Q13547 whole entry): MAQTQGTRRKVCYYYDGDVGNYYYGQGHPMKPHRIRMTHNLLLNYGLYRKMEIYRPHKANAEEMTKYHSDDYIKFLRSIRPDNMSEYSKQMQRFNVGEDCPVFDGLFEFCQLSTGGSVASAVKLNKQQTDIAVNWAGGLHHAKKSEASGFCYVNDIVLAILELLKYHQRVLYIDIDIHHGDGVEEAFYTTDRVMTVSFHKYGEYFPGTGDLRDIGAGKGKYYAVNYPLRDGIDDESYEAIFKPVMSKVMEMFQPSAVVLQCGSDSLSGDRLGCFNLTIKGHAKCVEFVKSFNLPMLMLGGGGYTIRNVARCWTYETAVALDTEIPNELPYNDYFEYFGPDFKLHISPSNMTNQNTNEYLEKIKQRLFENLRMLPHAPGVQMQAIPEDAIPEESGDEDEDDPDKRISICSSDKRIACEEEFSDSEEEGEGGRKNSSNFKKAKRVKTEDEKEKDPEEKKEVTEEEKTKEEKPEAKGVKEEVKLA

Compound: CC[C@@H]1OC(=O)[C@@H](C)[C@H](O[C@H]2C[C@@](C)(OC)[C@](O)(CN(C)Cc3ccc(-c4cn(CCCCCCC(=O)NO)nn4)cc3)[C@H](C)O2)[C@H](C)[C@H](O[C@@H]2O[C@H](C)C[C@H](N(C)C)[C@H]2O)[C@@](C)(OC)C[C@H](C)C(=O)[C@@H](C)[C@@H](O)[C@@]1(C)O
IC50 [1]: 23.9 nM
IC50 [2]: 2.85 nM
IC50 [3]: 1840 nM
IC50 [4, 13]: 990 nM
IC50 [5, 14]: 690 nM
IC50 [6]: 1550 nM
IC50 [7, 15]: 197 nM
inhibition [8]: Active
inhibition [9]: Active
inhibition [10]: Active
Imax [11]: 35.6%

Compound: CC[C@@H]1OC(=O)[C@@H](C)[C@H](O[C@H]2C[C@@](C)(OC)[C@@H](O)[C@H](C)O2)[C@@H](C)[C@H](O[C@H]2O[C@@H](C)C[C@@H](N(C)C)[C@@H]2O)[C@](C)(O)C[C@H](C)CN(Cc2ccc(-c3cn(CCCCCCC(=O)NO)nn3)cc2)[C@H](C)[C@H](O)[C@@]1(C)O
IC50 [1]: 16.1 nM
IC50 [2]: 4.72 nM
IC50 [3]: 1700 nM
IC50 [4, 13]: 8280 nM
IC50 [5, 14]: 6300 nM
IC50 [6]: 6660 nM
IC50 [7, 15]: 244 nM
inhibition [8]: Active
inhibition [9]: Active
inhibition [10]: Active
Imax [11]: 31.4%

IC50 [1]: 20.8 nM
IC50 [2]: 6.99 nM
IC50 [3]: 1500 nM
IC50 [7, 15]: 47.2 nM
Compound: CC[C@H]1OC(=O)[C@H](C)C(=O)[C@H](C)[C@@H](O[C@@H]2O[C@H](C)C[C@H](N(C)Cc3ccc(-c4cn(CCCCCCC(=O)NO)nn4)cc3)[C@H]2O)[C@@](C)(OC)C[C@@H](C)C2=NCCN3C(=O)O[C@@]1(C)[C@H]3[C@H]2C
IC50 [4, 13]: 2190 nM
IC50 [5, 14]: 1980 nM
inhibition [8]: Active
inhibition [9]: Active
inhibition [10]: Active
Imax [11]: 35.3%

Compound: CC[C@H]1OC(=O)[C@@H](C)[C@H](O[C@H]2C[C@@](C)(OC)[C@@H](O)[C@H](C)O2)[C@H](C)[C@H](O[C@H]2O[C@@H](C)C[C@@H](N(C)Cc3ccc(-c4cn(CCCCCCC(=O)NO)nn4)cc3)[C@@H]2O)[C@@](C)(O)C[C@H](C)CN(C)[C@@H](C)[C@H](O)[C@@]1(C)O (stereo in doubt)
IC50 [1]: 68.6 nM
IC50 [2]: 7.29 nM
IC50 [3]: 314 nM
IC50 [4, 13]: 2320 nM
IC50 [5, 14]: 4080 nM
IC50 [6]: 5900 nM
IC50 [7, 15]: 280 nM
Imax [11]: 41.4%

Compound: CC[C@@H]1OC(=O)[C@@H](C)[C@H](O[C@H]2C[C@@](C)(OC)[C@@H](O)[C@H](C)O2)[C@H](C)[C@H](O[C@@H]2O[C@H](C)C[C@H](N(C)Cc3ccc(-c4cn(CCCCCCC(=O)NO)nn4)cc3)[C@H]2O)[C@@](C)(OC)C[C@H](C)C(=O)[C@@H](C)[C@@H](O)[C@@]1(C)O (stereo in doubt)
IC50 [1]: 207 nM
IC50 [2]: 6.67 nM
IC50 [3]: 713 nM
IC50 [4, 13]: 2290 nM
IC50 [5, 14]: 2860 nM
IC50 [6]: 4900 nM
IC50 [7, 15]: 243 nM
Imax [11]: 35.9%

Compound: CC[C@@H]1OC(=O)[C@@H](C)[C@H](O[C@@H]2C[C@](C)(OC)[C@@](O)(CN(C)C)[C@@H](C)O2)[C@H](C)[C@H](O[C@@H]2O[C@H](C)C[C@H](N(C)Cc3ccc(-c4cn(CCCCCCC(=O)NO)nn4)cc3)[C@H]2O)[C@@](C)(OC)C[C@H](C)C(=O)[C@@H](C)[C@@H](O)[C@@]1(C)O
IC50 [1]: 33.3 nM
IC50 [2]: 31.4 nM
IC50 [3]: 2210 nM
IC50 [4, 13]: 3580 nM
IC50 [5, 14]: 1430 nM
IC50 [6]: 2080 nM
IC50 [7, 15]: 260 nM
Imax [11]: 33.4%

Compound: CC[C@H]1OC(=O)[C@@H](C)[C@H](O[C@H]2C[C@@](C)(OC)[C@](O)(CN(C)C)[C@H](C)O2)[C@H](C)[C@H](O[C@H]2O[C@@H](C)C[C@@H](N(C)Cc3ccc(-c4cn(CCCCCCC(=O)NO)nn4)cc3)[C@@H]2O)[C@@](C)(O)C[C@H](C)CN(C)[C@@H](C)[C@H](O)[C@@]1(C)O
IC50 [1]: 79.5 nM
IC50 [2]: 18.9 nM
IC50 [3]: 749 nM
IC50 [4, 13]: 6800 nM
IC50 [6]: 5730 nM
IC50 [7, 15]: 575 nM
Imax [11]: 43.4%

Compound: CC[C@H]1OC(=O)[C@H](C)C(=O)[C@H](C)[C@@H](O[C@@H]2O[C@H](C)C[C@H](N(C)Cc3cccc(-c4cn(CCCCCC(=O)NO)nn4)c3)[C@H]2O)[C@@](C)(OC)C[C@@H](C)C2=NCCN3C(=O)O[C@@]1(C)[C@H]3[C@H]2C
IC50 [1]: 109 nM
IC50 [2]: 17.5 nM
IC50 [3]: 3230 nM
IC50 ([4]; a549): Not Active
IC50 ([5]; mcf7): Not Active
IC50 [7]: Not Active
Imax [11]: 71%

inhibition [12]: 27%
IC50 [1]: > 10000 nM
IC50 [2]: 361 nM
IC50 [3]: 2530 nM
Compound: CC[C@H]1OC(=O)[C@H](C)[C@@H](O[C@@H]2C[C@](C)(OC)[C@@](O)(CN(C)Cc3ccc(-c4cn(CCCC(=O)NO)nn4)cc3)[C@@H](C)O2)[C@@H](C)[C@@H](O[C@H]2O[C@@H](C)C[C@@H](N(C)C)[C@@H]2O)[C@](C)(OC)C[C@@H](C)C(=O)[C@H](C)[C@H](O)[C@]1(C)O

Compound: CC[C@H]1OC(=O)[C@H](C)[C@@H](O[C@@H]2C[C@](C)(OC)[C@H](O)[C@@H](C)O2)[C@@H](C)[C@@H](O[C@H]2O[C@@H](C)C[C@@H](N(C)Cc3ccc(-c4cn(CCCCCC(=O)NO)nn4)cc3)[C@@H]2O)[C@](C)(OC)C[C@@H](C)C(=O)[C@H](C)[C@H](O)[C@]1(C)O (stereo in doubt)
IC50 [1]: 533 nM
IC50 [2]: 3.61 nM
IC50 [3]: 1180 nM
IC50 [7, 15]: 785 nM
Imax [11]: 45.1%

Compound: CC[C@@H]1OC(=O)[C@H](C)[C@@H](O[C@@H]2C[C@](C)(OC)[C@H](O)[C@@H](C)O2)[C@@H](C)[C@@H](O[C@@H]2O[C@H](C)C[C@H](N(C)Cc3cccc(-c4cn(CCCCCCC(=O)NO)nn4)c3)[C@H]2O)[C@](C)(O)C[C@@H](C)CN(C)[C@H](C)[C@@H](O)[C@]1(C)O
IC50 [1]: 101 nM
IC50 [2]: 41 nM
IC50 [3]: 1440 nM
IC50 [4, 13]: 4090 nM
IC50 [5, 14]: 2370 nM
IC50 [6]: 8350 nM
IC50 [7, 15]: 609 nM
Imax [11]: 43.3%
